We go through one compound from ChEMBL document CHEMBL1221302, “Discovery of imidazo[1,2-b]pyridazine derivatives as IKKbeta inhibitors. Part 1: Hit-to-lead study and structure-activity relationship” (Bioorg Med Chem Lett, 2010).

Series [1] deals with Glycogen synthase kinase-3 beta (Homo sapiens, UniProt P49841). Description: Inhibition of recombinant GSK3-beta after 15 mins. In short, it runs like this:
(§1)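 Each recombinant kinase was assayed with ATP at its own Km.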

Series [2] addresses T1, Inhibitor of nuclear factor kappa-B kinase subunit alpha (Homo sapiens, UniProt O15111).
T1 sequence (O15111 whole entry): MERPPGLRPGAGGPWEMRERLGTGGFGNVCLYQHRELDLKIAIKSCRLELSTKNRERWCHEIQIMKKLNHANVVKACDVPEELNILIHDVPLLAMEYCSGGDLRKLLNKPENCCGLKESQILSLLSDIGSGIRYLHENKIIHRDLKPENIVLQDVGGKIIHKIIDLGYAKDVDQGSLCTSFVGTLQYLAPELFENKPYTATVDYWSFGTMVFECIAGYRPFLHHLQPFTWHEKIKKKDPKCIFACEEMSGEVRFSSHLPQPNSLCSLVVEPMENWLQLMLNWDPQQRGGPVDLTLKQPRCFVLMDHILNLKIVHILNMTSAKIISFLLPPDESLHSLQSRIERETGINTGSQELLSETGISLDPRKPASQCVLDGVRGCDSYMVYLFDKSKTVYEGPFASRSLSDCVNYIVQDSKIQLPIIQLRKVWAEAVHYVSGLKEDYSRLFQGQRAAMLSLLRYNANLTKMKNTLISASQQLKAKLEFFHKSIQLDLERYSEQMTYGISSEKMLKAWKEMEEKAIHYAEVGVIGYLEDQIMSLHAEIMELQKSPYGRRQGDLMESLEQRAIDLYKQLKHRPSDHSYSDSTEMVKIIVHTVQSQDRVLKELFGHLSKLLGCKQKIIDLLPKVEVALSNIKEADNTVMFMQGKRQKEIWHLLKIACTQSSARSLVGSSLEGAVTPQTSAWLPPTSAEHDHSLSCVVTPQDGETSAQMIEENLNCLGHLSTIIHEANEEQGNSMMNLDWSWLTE
Description: Inhibition of recombinant IKKalpha after 15 mins.

Series [3] deals with Mitogen-activated protein kinase 14 (Homo sapiens, UniProt Q16539). The series is described as follows: Inhibition of recombinant p38alpha after 15 mins. In short, it runs like this:
as §1

Series [4] has as its target Cyclin-dependent kinase 2 (Homo sapiens, UniProt P24941). Description: Inhibition of recombinant CDK2 after 15 mins.
Series [5] deals with T2, Inhibitor of nuclear factor kappa-B kinase subunit beta (Homo sapiens, UniProt O14920).
T2 sequence (O14920 whole entry): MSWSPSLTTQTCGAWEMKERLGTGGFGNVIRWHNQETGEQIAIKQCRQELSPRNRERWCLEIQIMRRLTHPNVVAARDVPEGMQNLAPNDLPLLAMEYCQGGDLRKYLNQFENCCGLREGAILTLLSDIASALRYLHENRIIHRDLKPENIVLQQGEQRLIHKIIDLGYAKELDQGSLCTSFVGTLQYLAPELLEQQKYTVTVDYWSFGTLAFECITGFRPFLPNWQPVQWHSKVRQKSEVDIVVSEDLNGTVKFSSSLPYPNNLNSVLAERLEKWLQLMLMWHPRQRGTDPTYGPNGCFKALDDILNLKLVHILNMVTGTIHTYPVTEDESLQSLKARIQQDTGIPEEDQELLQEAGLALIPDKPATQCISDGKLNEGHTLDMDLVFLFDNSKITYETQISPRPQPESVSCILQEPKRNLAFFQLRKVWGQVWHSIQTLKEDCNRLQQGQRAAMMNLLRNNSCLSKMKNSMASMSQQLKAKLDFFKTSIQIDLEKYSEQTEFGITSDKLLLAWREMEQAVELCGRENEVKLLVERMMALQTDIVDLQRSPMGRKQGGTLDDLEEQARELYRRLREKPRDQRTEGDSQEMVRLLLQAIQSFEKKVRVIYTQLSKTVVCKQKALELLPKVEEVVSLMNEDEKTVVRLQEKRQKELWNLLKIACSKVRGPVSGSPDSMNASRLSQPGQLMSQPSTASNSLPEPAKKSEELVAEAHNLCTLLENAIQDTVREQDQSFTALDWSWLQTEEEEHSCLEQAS
The series is described as follows: Inhibition of purified His-tagged IKK-beta after 15 mins.

A short description of series [6]: Apparent permeability of the compound at pH 7.4 by PAMPA method. Type of series: ADME. A general note: The PAMPA barrier holds no transporters, so it reflects passive diffusion.
The target in series [7] is Mitogen-activated protein kinase 10 (Homo sapiens, UniProt P53779). Description: Inhibition of recombinant JNK3 after 15 mins. In short, it runs like this:
as §1

For the next series, the system named is THP-1. The series is described as follows: Antiinflammatory activity in human THP1 cells assessed as inhibition of LPS-induced TNFalpha production after 4 hrs by ELISA. In kind it is functional, cell-based. The note with it: THP-1, 4 h. In short, it runs like this: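 THP-1 cells primed 3–4 days with 100 nM calcitriol in RPMI-1640 containing 10% FBS, then cultured overnight without calcitriol. Resuspended in RPMI-1640 with 25 mM HEPES at 1.5×10^5 cells/mL. Compound and E. coli O111:B4 LPS added together, 4 h at 37 °C in 5% CO2. TNFα measured in the centrifuged supernatant by ELISA.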

pIC50: −log10 of the molar value.

For orientation: pIC50 means the negative decadic logarithm of the IC50, by convention in mol/L. The Papp is the rate of passage across a membrane or cell layer, normalised by area and donor concentration.

Sequence of Glycogen synthase kinase-3 beta (P49841 whole entry): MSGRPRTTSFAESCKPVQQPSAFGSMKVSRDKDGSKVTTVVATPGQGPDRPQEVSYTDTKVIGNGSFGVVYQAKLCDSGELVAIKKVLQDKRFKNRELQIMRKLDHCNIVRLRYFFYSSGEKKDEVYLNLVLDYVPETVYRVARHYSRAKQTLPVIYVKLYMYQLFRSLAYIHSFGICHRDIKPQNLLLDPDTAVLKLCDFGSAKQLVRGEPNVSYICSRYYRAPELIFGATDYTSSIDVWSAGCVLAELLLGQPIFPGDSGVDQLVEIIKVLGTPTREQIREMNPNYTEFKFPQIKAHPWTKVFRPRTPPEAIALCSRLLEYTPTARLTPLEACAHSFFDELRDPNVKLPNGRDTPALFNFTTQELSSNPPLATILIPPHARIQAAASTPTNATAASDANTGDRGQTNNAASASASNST
Sequence of Mitogen-activated protein kinase 14 (Q16539 whole entry): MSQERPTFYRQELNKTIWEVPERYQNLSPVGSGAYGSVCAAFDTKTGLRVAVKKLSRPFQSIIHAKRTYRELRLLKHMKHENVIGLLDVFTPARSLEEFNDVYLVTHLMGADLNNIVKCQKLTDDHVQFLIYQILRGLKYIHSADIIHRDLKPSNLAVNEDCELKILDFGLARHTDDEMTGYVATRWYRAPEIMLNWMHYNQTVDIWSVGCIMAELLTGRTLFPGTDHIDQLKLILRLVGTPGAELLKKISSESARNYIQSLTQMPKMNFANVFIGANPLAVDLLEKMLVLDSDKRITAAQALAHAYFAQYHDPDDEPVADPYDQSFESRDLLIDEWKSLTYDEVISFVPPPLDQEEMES
Sequence of Mitogen-activated protein kinase 10 (P53779 whole entry): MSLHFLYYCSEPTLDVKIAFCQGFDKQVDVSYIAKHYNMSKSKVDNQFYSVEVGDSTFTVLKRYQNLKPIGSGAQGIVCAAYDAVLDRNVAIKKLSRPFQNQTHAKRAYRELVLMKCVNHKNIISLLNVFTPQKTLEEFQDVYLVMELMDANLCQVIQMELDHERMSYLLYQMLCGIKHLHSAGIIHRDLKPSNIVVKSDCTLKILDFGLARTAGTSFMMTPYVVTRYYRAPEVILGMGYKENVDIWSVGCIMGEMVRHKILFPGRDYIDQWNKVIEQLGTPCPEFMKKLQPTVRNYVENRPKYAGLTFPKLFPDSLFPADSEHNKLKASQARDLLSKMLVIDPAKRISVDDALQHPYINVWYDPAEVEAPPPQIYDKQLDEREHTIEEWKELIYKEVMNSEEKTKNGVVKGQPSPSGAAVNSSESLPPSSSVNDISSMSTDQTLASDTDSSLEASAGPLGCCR

In the case of `CN(C)CCNC(=O)c1ccc(-c2cnc3ccc(NCC4CC4)nn23)cc1`, the pIC50 was less than 4.00 in series [1]; less than 4.00 in series [2]; less than 4.00 in series [3]; less than 4.00 in series [4]; 6.70 in series [5]; less than 4.00 in series [7]. The pIC50 with THP-1 was 6.16. For the same compound, the Papp in series [6] is greater than 50 ×10⁻⁶ cm/s.
